ChEMBL document CHEMBL3808334, “Synthesis and in vitro evaluation of novel triazine analogues as anticancer agents and their interaction studies with bovine serum albumin” (Eur J Med Chem, 2016)

Experiments:
Type in all cases: functional
[1] = Growth inhibition of human SKOV3 cells assessed as cell growth at 10^-7 M incubated for 48 hrs by sulforhodamine B assay; conditions: SK-OV-3, 48 h, read-out: Activity
[2] = Growth inhibition of human BT549 cells incubated for 48 hrs by sulforhodamine B assay; conditions: BT-549, 48 h
How it was run: (§1)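 Five-dose assay: five concentrations from 10-fold or ½-log serial dilutions. Cells are plated at 5,000–40,000 per well according to doubling time, grown 24 h, then exposed 48 h at 37 °C, 5% CO₂. Fixed with cold 50% TCA (final addition) for 60 min at 4 °C and stained with 0.4% SRB in 1% acetic acid. Bound dye is solubilized in 10 mM Tris base and read at 515 nm. GI₅₀ is where [(Ti−Tz)/(C−Tz)]×100 = 50, with a time-zero plate as Tz.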

HT-29 = assay: Growth inhibition of human HT-29 cells assessed as cell growth at 10^-7 M incubated for 48 hrs by sulforhodamine B assay; conditions: HT-29, 48 h, read-out: Activity
T47D = assay: Growth inhibition of human T47D cells assessed as cell growth at 10^-5 M incubated for 48 hrs by sulforhodamine B assay; conditions: read-out: Activity
NCI-H460 = assay: Growth inhibition of human NCI-H460 cells assessed as cell growth at 10^-6 M incubated for 48 hrs by sulforhodamine B assay; conditions: NCI-H460, 48 h, read-out: Activity
Malme-3M = assay: Growth inhibition of human MALME-3M cells assessed as cell growth at 10^-5 M incubated for 48 hrs by sulforhodamine B assay; conditions: read-out: Activity
MDA-MB-231 = assay: Growth inhibition of human MDA-MB-231 cells assessed as cell growth at 10^-7 M incubated for 48 hrs by sulforhodamine B assay; conditions: MDA-MB-231, 48 h, read-out: Activity
NCI-H322M [3] = assay: Growth inhibition of human NCI-H322M cells assessed as cell growth at 10^-4 M incubated for 48 hrs by sulforhodamine B assay; conditions: read-out: Activity
[4] = Growth inhibition of human SW620 cells assessed as cell growth at 10^-4 M incubated for 48 hrs by sulforhodamine B assay; conditions: SW-620, 48 h, read-out: Activity
[5] = Growth inhibition of human SNB19 cells assessed as cell growth at 10^-7 M incubated for 48 hrs by sulforhodamine B assay; conditions: SNB-19, 48 h, read-out: Activity
NCI-H522 = assay: Growth inhibition of human NCI-H522 cells assessed as cell growth at 10^-6 M incubated for 48 hrs by sulforhodamine B assay; conditions: NCI-H522, 48 h, read-out: Activity
[6] = Growth inhibition of human COLO205 cells assessed as cell growth at 10^-8 M incubated for 48 hrs by sulforhodamine B assay; conditions: COLO 205, 48 h, read-out: Activity
How it was run: (§2)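 Cells seeded at 5,000–40,000/well according to doubling time and preincubated 24 h at 37 °C, 5% CO2. Time-zero plates were TCA-fixed. DMSO concentrate was diluted in medium with 50 µg/ml gentamicin to give five concentrations (10-fold or ½ log steps), then exposed 48 h. Cells were TCA-fixed, stained with 0.4% SRB and read at 515 nm. Percent growth was taken against time-zero and control; GI50, TGI and LC50 derived.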

NCI-H322M [7] = assay: Growth inhibition of human NCI-H322M cells incubated for 48 hrs by sulforhodamine B assay
How it was run: (§3)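 Cells were plated at 5,000–40,000 per well according to doubling time and preincubated 24 h at 37 °C in 5% CO2; time-zero plates were then TCA-fixed. Five concentrations (10-fold or ½-log dilutions, DMSO stock) were incubated 48 h. Cells were TCA-fixed, stained with 0.4% SRB and read at 515 nm. GI50 was taken where [(Ti−Tz)/(C−Tz)]×100 = 50.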

SK-MEL-28 = assay: Growth inhibition of human SK-MEL-28 cells assessed as cell growth at 10^-6 M incubated for 48 hrs by sulforhodamine B assay; conditions: SK-MEL-28, 48 h, read-out: Activity
KM12 = assay: Growth inhibition of human KM12 cells incubated for 48 hrs by sulforhodamine B assay; conditions: KM12, 48 h; how it was run: as §3
[8] = Growth inhibition of human leukemia cells incubated for 48 hrs by sulforhodamine B assay; conditions: Leukemia cell
786-0 = assay: Growth inhibition of human 786-0 cells assessed as cell growth at 10^-7 M incubated for 48 hrs by sulforhodamine B assay; conditions: 786-0, 48 h, read-out: Activity; how it was run: as §1
SK-MEL-2 = assay: Growth inhibition of human SK-MEL-2 cells assessed as cell growth at 10^-5 M incubated for 48 hrs by sulforhodamine B assay; conditions: SK-MEL-2, 48 h, read-out: Activity
[9] = Growth inhibition of human RPMI8226 cells assessed as cell growth at 10^-5 M incubated for 48 hrs by sulforhodamine B assay; conditions: RPMI-8226, 48 h, read-out: Activity
[10] = Growth inhibition of human COLO205 cells assessed as cell growth at 10 uM incubated for 48 hrs by sulforhodamine B assay; conditions: COLO 205, 48 h, read-out: Activity
How it was run: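 Primary screen at one dose (10 µM) across 60 human cancer cell lines. Readout was growth percent relative to untreated control and time-zero.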

[11] = Growth inhibition of human OVCAR3 cells assessed as cell growth at 10^-4 M incubated for 48 hrs by sulforhodamine B assay; conditions: OVCAR-3, 48 h, read-out: Activity
[12] = Growth inhibition of human SNB75 cells incubated for 48 hrs by sulforhodamine B assay; conditions: SNB-75, 48 h; how it was run: as §3
[13] = Growth inhibition of human HCT15 cells assessed as cell growth at 10^-6 M incubated for 48 hrs by sulforhodamine B assay; conditions: HCT-15, 48 h, read-out: Activity; how it was run: as §2
MDA-MB-435 = assay: Growth inhibition of human MDA-MB-435 cells assessed as cell growth at 10^-6 M incubated for 48 hrs by sulforhodamine B assay; conditions: MDA-MB-435, 48 h, read-out: Activity
K562 = assay: Growth inhibition of human K562 cells assessed as cell growth at 10^-5 M incubated for 48 hrs by sulforhodamine B assay; conditions: K562, 48 h, read-out: Activity
[14] = Growth inhibition of human SNB75 cells assessed as cell growth at 10^-5 M incubated for 48 hrs by sulforhodamine B assay; conditions: SNB-75, 48 h, read-out: Activity
[15] = read-out: LC50 (the source's name)
[16] = read-out: pLC50 (the source's name) (converted)

Question: Which growth at 0.1 µM [1] does the source give for `c1ccc(-c2nc(Nc3ccc(-c4nc5ccccc5[nH]4)cc3)nc(N3CCOCC3)n2)cc1` here?
Answer: Its growth at 0.1 µM is 104%.

Question: And the GI50 ([2]; read-out: GI50)?
Answer: Its GI50 is 1.98 µM.

Question: And the CC50 [2, 15]?
Answer: Its CC50 is 7.68 µM.

Question: What about the TGI ([2]; read-out: TGI) of the same compound?
Answer: The TGI was 3.9 µM.

Question: What about the GI50 ([2]; read-out: pGI50 (converted)) of the same compound?
Answer: The GI50 was 2 µM.

Question: What about the CC50 [2, 16] of the same compound?
Answer: Its CC50 is 7.76 µM.

Question: What about the TGI ([2]; read-out: pTGI (converted)) of the same compound?
Answer: Its TGI is 3.89 µM.

Question: What about the growth at 0.1 µM (HT-29) of the same compound?
Answer: The growth at 0.1 µM was 108%.

Question: What about the growth at 10 µM (T47D) of the same compound?
Answer: The growth at 10 µM was -56%.

Question: And the growth at 1 µM (NCI-H460)?
Answer: The growth at 1 µM was 45%.

Question: What about the growth at 10 µM (Malme-3M) of the same compound?
Answer: The growth at 10 µM was -73%.

Question: And the growth at 0.1 µM (MDA-MB-231)?
Answer: The growth at 0.1 µM was 86%.

Question: What about the growth at 100 µM (NCI-H322M [3]) of the same compound?
Answer: Its growth at 100 µM is -62%.

Question: What about the growth at 100 µM [4] of the same compound?
Answer: Its growth at 100 µM is -84%.

Question: What about the growth at 0.1 µM [5] of the same compound?
Answer: The growth at 0.1 µM was 95%.

Question: And the growth at 1 µM (NCI-H522)?
Answer: Its growth at 1 µM is 109%.

Question: What about the growth at 0.01 µM [6] of the same compound?
Answer: The growth at 0.01 µM was 100%.

Question: What about the GI50 (NCI-H322M [7]; read-out: GI50) of the same compound?
Answer: Its GI50 is 1.65 µM.

Question: What about the CC50 (NCI-H322M [7]; [15]) of the same compound?
Answer: The CC50 was 6.67 µM.

Question: And the TGI (NCI-H322M [7]; read-out: TGI)?
Answer: The TGI was 3.31 µM.

Question: What about the GI50 (NCI-H322M [7]; read-out: pGI50 (converted)) of the same compound?
Answer: Its GI50 is 1.66 µM.

Question: And the CC50 (NCI-H322M [7]; [16])?
Answer: Its CC50 is 6.61 µM.

Question: And the TGI (NCI-H322M [7]; read-out: pTGI (converted))?
Answer: The TGI was 3.31 µM.

Question: What about the growth at 1 µM (SK-MEL-28) of the same compound?
Answer: Its growth at 1 µM is 82%.

Question: And the GI50 (KM12; read-out: GI50)?
Answer: The GI50 was 1.62 µM.

Question: What about the CC50 (KM12; [15]) of the same compound?
Answer: Its CC50 is 6.3 µM.

Question: What about the TGI (KM12; read-out: TGI) of the same compound?
Answer: The TGI was 3.19 µM.

Question: What about the GI50 (KM12; read-out: pGI50 (converted)) of the same compound?
Answer: The GI50 was 1.62 µM.

Question: What about the CC50 (KM12; [16]) of the same compound?
Answer: The CC50 was 6.31 µM.

Question: What about the TGI (KM12; read-out: pTGI (converted)) of the same compound?
Answer: The TGI was 3.16 µM.

Question: What about the GI50 [8] of the same compound?
Answer: The GI50 was 0.57 µM.

Question: And the TGI [8]?
Answer: The TGI was 2.17 µM.

Question: What about the CC50 [8, 15] of the same compound?
Answer: The CC50 was 16.3 µM.

Question: And the growth at 0.1 µM (786-0)?
Answer: Its growth at 0.1 µM is 78%.

Question: And the growth at 10 µM (SK-MEL-2)?
Answer: The growth at 10 µM was -85%.

Question: And the growth at 10 µM [9]?
Answer: Its growth at 10 µM is -32%.

Question: And the growth at 10 µM [10]?
Answer: The growth at 10 µM was -68.8%.

Question: What about the growth at 100 µM [11] of the same compound?
Answer: The growth at 100 µM was -100%.

Question: And the GI50 ([12]; read-out: GI50)?
Answer: Its GI50 is 1.64 µM.

Question: What about the CC50 [12, 15] of the same compound?
Answer: Its CC50 is 6.07 µM.

Question: What about the TGI ([12]; read-out: TGI) of the same compound?
Answer: Its TGI is 3.15 µM.

Question: And the GI50 ([12]; read-out: pGI50 (converted))?
Answer: Its GI50 is 1.62 µM.

Question: And the CC50 [12, 16]?
Answer: Its CC50 is 6.03 µM.

Question: And the TGI ([12]; read-out: pTGI (converted))?
Answer: The TGI was 3.16 µM.

Question: And the growth at 1 µM [13]?
Answer: Its growth at 1 µM is 13%.

Question: And the growth at 1 µM (MDA-MB-435)?
Answer: The growth at 1 µM was 96%.

Question: And the growth at 10 µM (K562)?
Answer: The growth at 10 µM was -54%.

Question: What about the growth at 10 µM [14] of the same compound?
Answer: Its growth at 10 µM is -88%.
